“And” between values parts separate entries of the source, which are not always exact repeats. Equal entries are not always repeated.
Tested on: U2OS
Assay: Multiplex assay against U2OS
Assay type: toxicity, cell-based
Conditions: human
Outline: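 Tubulin, mitochondrial-mass and membrane-permeability phenotypes are per cents of healthy-nucleus cells. Cells were gated by CellPathfinder machine learning into Hoechst high-intensity objects or normal cells, normal cells into healthy, pyknosed or fragmented nuclei, and pyknosed cells into mitotic or apoptotic. Before that, live cells stained at seeding with Hoechst33342, BioTracker Green Microtubule Cytoskeleton Dye, MitoTracker Red and Annexin V Alexa Fluor 680 were imaged on a CQ1 microscope at 37°C and 5% CO2 after compound addition.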

[1] = 12 h, 1 µM, compound concentration 1 uM
[2] = 12 h, 10 µM, compound concentration 10 uM
[3] = 24 h, 1 µM, compound concentration 1 uM
[4] = 24 h, 10 µM, compound concentration 10 uM
[5] = 48 h, 1 µM, compound concentration 1 uM
[6] = 48 h, 10 µM, compound concentration 10 uM

Nc1nccc(-c2ccn3c(N)nccc23)n1
Population Apoptotic (%) [1]: 36.59% and 39.13%
Population Fragmented Nuclei (%) [1]: 1.59% and 3.62%
Population Healthy Nuclei (%) [1]: 89.07% and 79.71%
Population Hoechst High Intensity Objects (%) [1]: 0%
Population Membrane Permeable-Phenotype (%) [1]: 0.51% and 5.45%
Population Mitochondria Different-Phenotype (%) [1]: 0.26% and 7.27%
Population Mitotic Cells (%) [1]: 63.41% and 60.87%
Population Normal (%) [1]: 100%
Population Pyknosed Nuclei (%) [1]: 9.34% and 16.67%
Population Tubulin-Different-Phenotype (%) [1]: 1.28% and 0.91%
Population Apoptotic (%) [2]: 37.93% and 47.62%
Population Fragmented Nuclei (%) [2]: 1.07% and 2.9%
Population Healthy Nuclei (%) [2]: 91.15% and 81.88%
Population Hoechst High Intensity Objects (%) [2]: 0%
Population Membrane Permeable-Phenotype (%) [2]: 0.88% and 1.77%
Population Mitochondria Different-Phenotype (%) [2]: 0.59% and 8.85%
Population Mitotic Cells (%) [2]: 62.07% and 52.38%
Population Normal (%) [2]: 100%
Population Pyknosed Nuclei (%) [2]: 7.77% and 15.22%
Population Tubulin-Different-Phenotype (%) [2]: 1.47% and 0%
Total Cell Count [2]: 373 and 138
Population Apoptotic (%) [3]: 48.28% and 64.29%
Population Fragmented Nuclei (%) [3]: 1.88% and 4%
Population Healthy Nuclei (%) [3]: 88.23% and 88%
Population Hoechst High Intensity Objects (%) [3]: 0%
Population Membrane Permeable-Phenotype (%) [3]: 0% and 3.25%
Population Mitochondria Different-Phenotype (%) [3]: 0.39% and 5.19%
Population Mitotic Cells (%) [3]: 51.72% and 35.71%
Population Normal (%) [3]: 100%
Population Pyknosed Nuclei (%) [3]: 9.9% and 8%
Population Tubulin-Different-Phenotype (%) [3]: 1.16% and 0.65%
Population Apoptotic (%) [4]: 40.48% and 37.04%
Population Fragmented Nuclei (%) [4]: 3.09% and 2.73%
Population Healthy Nuclei (%) [4]: 88.8% and 82.51%
Population Hoechst High Intensity Objects (%) [4]: 0%
Population Membrane Permeable-Phenotype (%) [4]: 0.22% and 0.66%
Population Mitochondria Different-Phenotype (%) [4]: 0.22% and 2.65%
Population Mitotic Cells (%) [4]: 59.52% and 62.96%
Population Normal (%) [4]: 100%
Population Pyknosed Nuclei (%) [4]: 8.11% and 14.75%
Population Tubulin-Different-Phenotype (%) [4]: 1.09% and 0%
Total Cell Count [4]: 518 and 183
Population Apoptotic (%) [5]: 45.74% and 43.75%
Population Fragmented Nuclei (%) [5]: 1.77% and 2.26%
Population Healthy Nuclei (%) [5]: 88.99% and 85.66%
Population Hoechst High Intensity Objects (%) [5]: 0%
Population Membrane Permeable-Phenotype (%) [5]: 1.33% and 2.64%
Population Mitochondria Different-Phenotype (%) [5]: 0.11% and 5.73%
Population Mitotic Cells (%) [5]: 54.26% and 56.25%
Population Normal (%) [5]: 100%
Population Pyknosed Nuclei (%) [5]: 9.24% and 12.08%
Population Tubulin-Different-Phenotype (%) [5]: 1.44% and 1.32%
Population Apoptotic (%) [6]: 43.48% and 40%
Population Fragmented Nuclei (%) [6]: 3.29% and 3.46%
Population Healthy Nuclei (%) [6]: 87.54% and 84.43%
Population Hoechst High Intensity Objects (%) [6]: 0% and 0.34%
Population Membrane Permeable-Phenotype (%) [6]: 0.91% and 2.05%
Population Mitochondria Different-Phenotype (%) [6]: 0.23% and 2.87%
Population Mitotic Cells (%) [6]: 56.52% and 60%
Population Normal (%) [6]: 100% and 99.66%
Population Pyknosed Nuclei (%) [6]: 9.17% and 12.11%
Population Tubulin-Different-Phenotype (%) [6]: 1.03% and 2.46%

COC[C@@H](CC(C)C)NC1=N/C(=C\c2ccc3ncsc3c2)C(=O)N1C
Population Apoptotic (%) [1]: 55.88% and 33.33%
Population Fragmented Nuclei (%) [1]: 15.5% and 15.08%
Population Healthy Nuclei (%) [1]: 77.48% and 78.21%
Population Hoechst High Intensity Objects (%) [1]: 0.41% and 0%
Population Membrane Permeable-Phenotype (%) [1]: 0.8% and 2.14%
Population Mitochondria Different-Phenotype (%) [1]: 0.27% and 9.29%
Population Mitotic Cells (%) [1]: 44.12% and 66.67%
Population Normal (%) [1]: 99.59% and 100%
Population Pyknosed Nuclei (%) [1]: 7.02% and 6.7%
Population Tubulin-Different-Phenotype (%) [1]: 1.33% and 0%
Total Cell Count [1]: 486 and 179
Population Apoptotic (%) [2]: 25% and 29.63%
Population Fragmented Nuclei (%) [2]: 47.65% and 84.45%
Population Hoechst High Intensity Objects (%) [2]: 29.32% and 10.96%
Population Membrane Permeable-Phenotype (%) [2]: 4.62% and 2.68%
Population Mitotic Cells (%) [2]: 75% and 70.37%
Population Normal (%) [2]: 70.68% and 89.04%
Population Pyknosed Nuclei (%) [2]: 3.24% and 3.02%
Population Tubulin-Different-Phenotype (%) [2]: 20.13% and 12.5%
Total Cell Count [2]: 873 and 1004
Population Apoptotic (%) [3]: 67.39% and 47.62%
Population Fragmented Nuclei (%) [3]: 12.71% and 10%
Population Healthy Nuclei (%) [3]: 79.7% and 80.87%
Population Hoechst High Intensity Objects (%) [3]: 0%
Population Membrane Permeable-Phenotype (%) [3]: 0.41% and 0%
Population Mitochondria Different-Phenotype (%) [3]: 0.41% and 6.45%
Population Mitotic Cells (%) [3]: 32.61% and 52.38%
Population Normal (%) [3]: 100%
Population Pyknosed Nuclei (%) [3]: 7.59% and 9.13%
Population Tubulin-Different-Phenotype (%) [3]: 0.83% and 0%
Total Cell Count [3]: 606 and 230
Population Fragmented Nuclei (%) [4]: 53.16% and 86.53%
Population Hoechst High Intensity Objects (%) [4]: 30.44% and 12.75%
Population Membrane Permeable-Phenotype (%) [4]: 2.98% and 2.22%
Population Mitotic Cells (%) [4]: 91.67% and 75%
Population Normal (%) [4]: 69.56% and 87.25%
Population Pyknosed Nuclei (%) [4]: 4.34% and 3.2%
Population Tubulin-Different-Phenotype (%) [4]: 20% and 8.89%
Total Cell Count [4]: 795 and 1004
Population Apoptotic (%) [5]: 48.44% and 55.56%
Population Fragmented Nuclei (%) [5]: 12.46% and 10.34%
Population Healthy Nuclei (%) [5]: 81.16% and 82.49%
Population Hoechst High Intensity Objects (%) [5]: 0.69% and 0.79%
Population Membrane Permeable-Phenotype (%) [5]: 1.6% and 0.64%
Population Mitochondria Different-Phenotype (%) [5]: 0% and 3.54%
Population Mitotic Cells (%) [5]: 51.56% and 44.44%
Population Normal (%) [5]: 99.31% and 99.21%
Population Pyknosed Nuclei (%) [5]: 6.38% and 7.16%
Population Tubulin-Different-Phenotype (%) [5]: 0.86% and 0%
Total Cell Count [5]: 1010 and 380
Population Apoptotic (%) [6]: 42.86% and 52.83%
Population Fragmented Nuclei (%) [6]: 86.99% and 92.61%
Population Healthy Nuclei (%) [6]: 3.8% and 2.78%
Population Hoechst High Intensity Objects (%) [6]: 32.94% and 15.32%
Population Membrane Permeable-Phenotype (%) [6]: 3.85% and 3.12%
Population Mitochondria Different-Phenotype (%) [6]: 0% and 3.12%
Population Mitotic Cells (%) [6]: 57.14% and 47.17%
Population Normal (%) [6]: 67.06% and 84.68%
Population Pyknosed Nuclei (%) [6]: 9.21% and 4.61%
Population Tubulin-Different-Phenotype (%) [6]: 3.85% and 6.25%
Total Cell Count [6]: 1020 and 1358

— ChEMBL document CHEMBL5724801, “EUbOPEN Chemogenomics Library - Multiplex” (2024)
